Bioassay records as filed in PubChem BioAssay.
ADAM17 inh – inhibitors of human ADAM17; hit rate 0.83% among 370,000; inhibition, % at 6.95 µM; recombinant ADAM17, EDANS/DABCYL FRET peptide cleavage; P78536; AID 720648;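 active = inhibition above the mean of compounds lying between control limits plus 3 SD, set per campaign, cut at about 8.5% in these data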
ADAM10 inh – ADAM10 inhibition, QFRET primary screen | recombinant ADAM10, EDANS/DABCYL FRET peptide cleavage, 3 h | hit rate 0.62% among 370,000 | inhibition, % at 7 µM | O14672;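 active = inhibition above a per-campaign cutoff equal to the mean of compounds falling between control-based bounds plus 3 SD, cut at about 20% in these data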
SENP1 inh – inhibitors of human SENP1 SUMO protease catalytic domain. AID 624204. inhibition, % at 10 µM. recombinant SENP1 catalytic domain, CyPet-SUMO1-YPet FRET cleavage. Q9P0U3. hit rate 0.21% among 360,000;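 active = inhibition at least 30% at 10 µM, raw YFP signal under a set limit, fluorescence ratio 0.5 to 1.5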
Target sequence (Q9P0U3 419-644 limits assumed): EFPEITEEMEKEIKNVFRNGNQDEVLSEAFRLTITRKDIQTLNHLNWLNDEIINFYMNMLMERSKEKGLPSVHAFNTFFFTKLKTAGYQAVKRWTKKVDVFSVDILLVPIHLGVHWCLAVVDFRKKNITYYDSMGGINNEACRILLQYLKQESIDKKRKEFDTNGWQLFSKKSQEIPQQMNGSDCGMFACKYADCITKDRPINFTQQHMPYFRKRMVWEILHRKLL
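Test system: hSENP1 catalytic domain, recombinant; Amount: 20 pM final SENP1 enzyme; Medium: Tris pH 8 buffer plus EDTA, NaCl, BME, BSA, NP40, catalase; Schedule: 50 min enzyme reaction, room temperature, light-protected; Technique: FRET fluorescence in CFP and YFP emission channels; Controls: no-enzyme wells low, DMSO-plus-enzyme wells high control.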
FAS-TE inh – blocks the thioesterase domain of human fatty acid synthase. recombinant FAS-TE, OMFH fluorogenic substrate, fluorescence endpoint. inhibition, % at 15 µM. hit rate 0.67% among 360,000. AID 602261;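 active = compounds whose normalised, plate-corrected inhibition of enzyme fluorescence in the single-dose primary screen is 50% or more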
ADAM10 confirm – confirmation of inhibitors of human ADAM10. shares compounds with ADAM10 inh. ADAM10 QFRET peptide cleavage, EDANS fluorescence. inhibition, % at 6.95 µM. hit rate 1% among 2,100;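 active = inhibition above about 20% chosen separately for each screening run, limit read from the data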
ADAM17 counter – ADAM17 inhibition, counter-screen for ADAM10 exosite hits. inhibition, % at 6.95 µM. ADAM17 QFRET peptide cleavage, EDANS fluorescence. AID 743214. shares compounds with ADAM10 inh. hit rate 0.5% among 2,100;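 active = mean triplicate inhibition above the solvent-only control wells' mean plus 3 SD, cut at about 12% in these data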
ADAM10 ctr – counter-screen for ADAM17 exosite inhibitors: inhibitors of human ADAM10; shares compounds with ADAM17 inh; recombinant ADAM10, EDANS/DABCYL FRET peptide cleavage, 3 h; inhibition, % at 6.95 µM; hit rate 47% among 2,900; AID 743256;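 active = mean inhibition over the triplicate runs exceeds the activity threshold set in the earlier primary screen, cut at about 20% in these data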
ADAM17 confirm – confirmation of inhibitors of human ADAM17 | AID 743257 | recombinant ADAM17, EDANS/DABCYL QFRET peptide cleavage | hit rate 65% among 2,900 | shares compounds with ADAM17 inh | inhibition, % at 6.95 µM;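 active = mean inhibition across replicates above the hit cutoff set in the primary screen, cut at about 8.5% in these data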
Numbers stand for hits; 0 = inactive; - = no result given. Most compounds without a hit are left out; they make up all but 1.9% or so of the library.

SMILES | ADAM17 inh | ADAM10 inh | SENP1 inh | FAS-TE inh | ADAM10 confirm | ADAM17 counter | ADAM10 ctr | ADAM17 confirm
CCOc1ccc(OCC)c(NC(=O)C2CCCN(S(=O)(=O)c3cccs3)C2)c1 (configuration not stated) | 11.8 | 28.4 | 0 | 0 | 0 | 0 | 0 | 0
COc1cc(/C=C2\SC(=S)N(N3CCOCC3)C2=O)cc(OC)c1OC | 0 | 0 | 0 | 0 | - | - | - | -
CCSc1nc(O)cc(=O)[nH]1 | 0 | 0 | 0 | 0 | - | - | - | -
O=C(Nc1nc2ncccn2c1-c1ccc(F)c(F)c1)C1CC1 | 0 | 0 | - | - | - | - | - | -
Cc1cc(C)cc(N(C(=O)Cc2cccs2)C(C(=O)NC2CCCCC2)c2ccccn2)c1 (configuration not stated) | 0 | 0 | 0 | 0 | - | - | - | -
Cc1ccc(SCCC(=O)OCC(=O)Nc2ccc(C(N)=O)cc2)cc1 | 0 | 95.0 | 0 | 0 | 0 | 0 | - | -
CCN1C(=O)[C@@H]2[C@@H]3CN(S(=O)(=O)c4ccc(C)cc4)[C@@H](c4cccc5ccccc45)[C@@H]3C(=O)C[C@@H]2C1=O | 0 | 0 | 0 | 0 | - | - | - | -
O=C(c1cccs1)N1CCc2c([nH]c3ccccc23)C1c1ccc(Cl)cc1 (configuration not stated) | 18.8 | 30.9 | 0 | 0 | 0 | 0 | 0 | 11.3
CC(C)(C)NC(=O)C(c1ccc(-c2ccccc2)cc1)N(C[C@H]1CC[C@@H]([C@@H]2CC[C@H](CO)O2)O1)C(=O)c1ccc(C(C)(C)C)cc1 (some centres not stated) | 11.6 | 20.3 | 0 | 0 | 0 | 0 | 37.1 | 18.7
C[C@H]1C2CC(OC(=O)Nc3cccc(C(F)(F)F)c3)C(C2)[C@H]2CCCCN21 (some centres not stated) | 0 | 0 | - | - | - | - | - | -
COc1ccc(-n2c(=S)[nH]c3cc(C(=O)NCc4ccccc4)ccc3c2=O)c(OC)c1 | 9.0 | 24.4 | 0 | 0 | 0 | 0 | 0 | 10.3
COc1ccc([N+](=O)[O-])cc1NC(=O)Cc1ccc(C)cc1 | 0 | 0 | 0 | 0 | - | - | - | -
Cc1noc(C)c1NC(=O)N(C)C[C@H]1Oc2c(NC(=O)Nc3ccc(C(F)(F)F)cc3)cccc2C(=O)N([C@H](C)CO)C[C@@H]1C | 0 | 0 | 0 | 0 | - | - | - | -
CCn1c2ccccc2c2cc(NC(=O)COC(=O)c3cccc(F)c3F)ccc21 | 0 | 0 | - | - | - | - | - | -
CCOC(=O)c1sc(NC(=O)CSc2n[nH]c(CC(C)C)n2)nc1C | 8.8 | 27.3 | 0 | 0 | 0 | 0 | 0 | 0
COc1cc(-c2nnc(COc3ccc4ccccc4c3)o2)cc(OC)c1OC | 10.1 | 20.8 | 0 | 0 | 0 | 0 | 22.4 | 15.5
CCN(CC)S(=O)(=O)c1cc([N+](=O)[O-])ccc1NNC(=O)Nc1ccccc1OC | 10.0 | 26.3 | 0 | 0 | 0 | 0 | 0 | 0
CCc1cc(Cn2nc(-c3ccccc3)cc2C(=O)NCc2cccc(Br)c2)on1 | 14.5 | 20.9 | 0 | 0 | 0 | 0 | 36.5 | 22.1
O=c1c2cc3cc(Cl)ccc3nc2ncn1CCc1c[nH]c2ccccc12 | 0 | 0 | - | - | - | - | - | -
CCCCNC(=O)C1CCCN1C(=O)Nc1ccc(Cl)cc1 (configuration not stated) | 0 | 0 | - | - | - | - | - | -
O=C(N[C@H]1C[C@@H]2O[C@H](CO)CC[C@@H]2O[C@@H]1CCc1ccc(-c2cccnc2)cc1)c1cccc(F)c1 | 0 | 0 | - | - | - | - | - | -
O=C(NC1CCCCN(Cc2cccc(Cl)c2)C1=O)c1cccc([N+](=O)[O-])c1 (configuration not stated) | 0 | 0 | - | - | - | - | - | -
C=CS(=O)(=O)N(Cc1nnn(Cc2ccccc2)c1Br)[C@@H](CC(C)C)C(=O)OC | 0 | 0 | - | - | - | - | - | -
Cc1ccc(S(=O)(=O)NCC2Cc3ccccc3N2S(=O)(=O)c2ccc(C)cc2)cc1 (configuration not stated) | 9.2 | 22.1 | - | - | 0 | 0 | 38.7 | 16.9
CCC(CO)Oc1cc(NCc2ccc(Cl)cc2Cl)c2ncn(C(C)C)c2c1 (configuration not stated) | 0 | 22.2 | 0 | 0 | 0 | 0 | - | -
SMILES | ADAM17 inh | ADAM10 inh | SENP1 inh | FAS-TE inh | ADAM10 confirm | ADAM17 counter | ADAM10 ctr | ADAM17 confirm
CCc1cc(Cn2nc(-c3ccccc3)cc2C(=O)NCc2ccc(C)cc2)on1 | 9.1 | 28.9 | 0 | 0 | 0 | 0 | 24.1 | 13.1
CC1(Cc2ccc(C(F)(F)F)o2)C(=O)Nc2cc(-c3ccc(F)cc3F)ccc21 (configuration not stated) | 12.8 | 44.6 | 0 | 0 | 0 | 0 | 44.2 | 23.5
Cc1ccc(O)c(-c2cc(-c3ccccc3[N+](=O)[O-])[nH]n2)c1 | 0 | 0 | 0 | 0 | - | - | - | -
COC(=O)[C@]1(Cc2ccccc2)N[C@H](CN(C)S(=O)(=O)c2ccc(C(F)(F)F)cc2)[C@@H]2C(=O)N(Cc3ccccc3)C(=O)[C@@H]21 | 0 | 0 | 0 | 0 | - | - | - | -
Cc1ccc(-c2cn(-c3ccccc3F)c(=S)[nH]2)cc1 | 0 | 0 | 0 | 0 | - | - | - | -
COc1cc(/C=N\NC(=O)c2ccc(Cl)cc2)ccc1Oc1ccc([N+](=O)[O-])cn1 | 10.9 | 23.7 | 0 | 0 | 0 | 0 | 0 | 0
CCOC(=O)[C@]12CCCCC/C=C\1N(Cc1ccc(OC)cc1)C(=O)[C@H]2CC(=O)NCc1cccc(C(F)(F)F)c1 | 11.0 | 20.8 | - | - | 0 | 0 | 33.6 | 14.1
C=CC[C@H](CC(=O)N(CCO)Cc1ccccc1)C(=O)N[C@H](COC(=O)[C@@H](CC=C)CC(=O)OC(C)(C)C)Cc1c[nH]c2ccccc12 | 12.8 | 25.7 | 0 | 0 | 0 | 0 | 45.4 | 22.4
Cc1n[nH]c(C)c1N=Nc1ccc(Br)cc1 | 0 | 20.9 | 0 | 0 | 0 | 0 | - | -
C=CCC[C@H](Cc1ccc(F)cc1)C(=O)OC[C@@H](Cc1c[nH]c2ccccc12)NC(=O)[C@@H](CC=C)CC(=O)N(CCO)Cc1ccccc1 | 15.0 | 41.3 | 0 | 0 | 0 | 0 | 48.5 | 23.1
COc1ccc(CCNc2oc(COc3ccc(F)cc3)nc2C#N)cc1 | 10.0 | 23.6 | 0 | 0 | 0 | 0 | 32.7 | 18.4
COCCN1CCCc2nc(-c3ccc(Br)cc3)ccc21 | 0 | 0 | - | - | - | - | - | -
C[C@H](CO)N1C[C@H](C)[C@H](CN(C)Cc2ccc(-c3ccccc3)cc2)Oc2ccc(NS(=O)(=O)c3ccccc3)cc2CC1=O | - | - | 0 | 0 | - | - | - | -
COc1ccc(N2CCN(C3CC(=O)N(Cc4ccccc4)C3=O)CC2)cc1 (configuration not stated) | 0 | 0 | 0 | 0 | - | - | - | -
COC(=O)[C@]12C[C@H](CC(=O)NCC3CCCCC3)C(=O)N(Cc3cccc4ccccc34)C1=C[C@H](C1CCCC1)O[C@@H]2C | 0 | 0 | - | - | - | - | - | -
